Common to all, as to type: functional, organism-based
In test [1] the test system is Elymus repens. As to the kind of experiment: Mycoherbicidal activity against Elymus repens (couch grass) assessed as decrease in length of necrotic lesions at 1 mg/ml by leaf-disk puncture assay. The method, boiled down: (§1)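 Leaf disk-puncture bioassay on leaves of host and nonhost plants. Compound was applied at 1 mg/mL, and necrosis was read 3 days post-application. Each bioassay was run twice with at least three replicates. Error bars are standard error, and means were compared by Fisher's LSD.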

For test [2], the system named is Cirsium arvense. As to the kind of experiment: Mycoherbicidal activity against Cirsium arvense (Canada thistle) assessed as decrease in length of necrotic lesions at 1 mg/ml by leaf-disk puncture assay. The method, boiled down:
as §1

The test system of test [3] is Candida tropicalis. Put plainly: Antimicrobial activity against Candida tropicalis assessed as growth inhibition at 50 ug/disk. In a few lines: (§2)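 Paper-disk assay against C. tropicalis, X. campestris and B. subtilis. Standard testing used 50 μg per disk. For concentration dependence, doses ran from 1.5 to 100 μg/disk. Each bioassay was run twice with at least three replicates. Means were compared by Fisher's LSD.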

Test [4] concerns Bacillus subtilis. Put plainly: Antimicrobial activity against Bacillus subtilis assessed as zone of lysis at 50 ug/disk. The method, boiled down: as §2
Test [5] relates to Xanthomonas campestris. As to the kind of experiment: Antimicrobial activity against Xanthomonas campestris assessed as zone of lysis at 50 ug/disk. The method, boiled down: as §2
For test [6], the system named is Elymus repens. As to the kind of experiment: Mycoherbicidal activity against Elymus repens (couch grass) assessed as decrease in length of necrotic lesions at 0.5 mg/ml by leaf-disk puncture assay. In a few lines: (§3)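 Dose-response leaf disk-puncture on E. repens and C. arvense leaves. Concentrations ran from 0.06 to 2 mg/mL (0.6-20 μg/disk), and necrotic symptoms were scored 2 days post-application. Each bioassay was run twice with at least three replicates. Means were compared by Fisher's LSD.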

For a further test, the system named is Cannabis sativa. As to the kind of experiment: Mycoherbicidal activity against Cannabis sativa (hemp) assessed as decrease in length of necrotic lesions at 1 mg/ml by leaf disk puncture assay. The method, boiled down:
as §1

The next test deals with Taraxacum officinale. Put plainly: Mycoherbicidal activity against Taraxacum officinale (dandelion) assessed as decrease in length of necrotic lesions at 1 mg/ml by leaf-disk puncture assay. In a few lines: as §1
For test [7], the system named is Cirsium arvense. As to the kind of experiment: Mycoherbicidal activity against Cirsium arvense (Canada thistle) assessed as decrease in length of necrotic lesions at 0.5 mg/ml by leaf-disk puncture assay. In a few lines:
as §3

The test system of the next test is Chenopodium album. Put plainly: Mycoherbicidal activity against Chenopodium album assessed as decrease in length of necrotic lesions at 1 mg/ml by leaf-disk puncture assay. The method, boiled down: as §1
In the next test the test system is Rumex confertus. Put plainly: Mycoherbicidal activity against Rumex confertus (Asian dock) assessed as decrease in length of necrotic lesions at 1 mg/ml by leaf-disk puncture assay. In a few lines: as §1
Test [8] has as its system Xanthomonas campestris. Put plainly: Antimicrobial activity against Xanthomonas campestris assessed as zone of lysis at 6.25 ug/disk. The method, boiled down:
as §2

The subject of the next test is Trifolium pratense. As to the kind of experiment: Mycoherbicidal activity against Trifolium pratense (red clover) assessed as decrease in length of necrotic lesions at 1 mg/ml by leaf-disk puncture assay. In a few lines:
as §1

The test system of test [9] is Candida tropicalis. Put plainly: Antimicrobial activity against Candida tropicalis assessed as growth inhibition at 6.25 ug/disk. The method, boiled down:
as §2

For a further test, the system named is Rosa pendulina. Put plainly: Mycoherbicidal activity against Rosa pendulina assessed as decrease in length of necrotic lesions at 1 mg/ml by leaf-disk puncture assay. The method, boiled down: as §1
Another test concerns Hordeum vulgare. Put plainly: Mycoherbicidal activity against Hordeum vulgare (barley) assessed as decrease in length of necrotic lesions at 1 mg/ml by leaf-disk puncture assay. The method, boiled down: as §1
Test [10] relates to Bacillus subtilis. Put plainly: Antimicrobial activity against Bacillus subtilis assessed as zone of lysis at 6.25 ug/disk. The method, boiled down: as §2
For a further test, the system named is Sonchus arvensis. Put plainly: Mycoherbicidal activity against Sonchus arvensis (field sow-thistle) assessed as decrease in length of necrotic lesions at 1 mg/ml by leaf-disk puncture assay. The method, boiled down:
as §1

For a further test, the system named is Phleum pratense. As to the kind of experiment: Mycoherbicidal activity against Phleum pratense (timothy grass) assessed as decrease in length of necrotic lesions at 1 mg/ml by leaf-disk puncture assay. In a few lines: as §1

Experimental findings from ChEMBL document CHEMBL3045352, “Papyracillic acid, a phytotoxic 1,6-dioxaspiro[4,4]nonene produced by Ascochyta agropyrina Var. nana, a potential mycoherbicide for Elytrigia repens biocontrol” (J Agric Food Chem, 2009) are described below.

Activity calls are given as the source filed them. No cut-off for these calls is given here.

Turning to `COC1=CC(=O)O/C1=C(\COC(C)=O)C(C)C(C)=O` (stereo unspecified), the outcome in the test with Elymus repens [1] and in the test on Cirsium arvense [2] was Active.
With `C=C1[C@H](C)[C@](C)(OC)O[C@]12OC(=O)C=C2OC`, the result with Elymus repens [1], in the test with Bacillus subtilis [4], in the test on Cirsium arvense [2] and in the test with Xanthomonas campestris [5] was Active. Also, the “growth inhibition (GI)” value with Candida tropicalis [3] was “Active”.
Consider `C=C(C(C)C(C)=O)C1(OC(C)=O)OC(=O)C=C1OC` (stereo unspecified), for which the outcome with Elymus repens [1], in the test with Bacillus subtilis [4], in the test on Cirsium arvense [2] and in the test on Xanthomonas campestris [5] was Active.
`COC1=CC(=O)O/C1=C(/COC(C)=O)C(C)C(C)=O` (stereo unspecified): the result in the test with Elymus repens [1], in the test with Bacillus subtilis [4] and in the test on Xanthomonas campestris [5] was Active.
Consider `C=C1[C@H](C)[C@](C)(O)O[C@]12OC(=O)C=C2OC`, for which the outcome in the test with Elymus repens [1], in the test on Elymus repens [6], in the test with Taraxacum officinale, in the test on Cirsium arvense [7], with Chenopodium album and with Rumex confertus was Active. Also, the outcome with Xanthomonas campestris [8], in the test on Trifolium pratense, with Rosa pendulina, in the test with Cirsium arvense [2], with Hordeum vulgare and in the test with Bacillus subtilis [10] was Active. Further, the result with Sonchus arvensis and in the test on Phleum pratense was Active. Further, in the test with Cannabis sativa, the outcome was inactive. Besides, in the test on Candida tropicalis [9], the “growth inhibition (GI)” value is “Active”.
`C=C(C(=O)/C(=C\C(=O)OC)OC)C(C)C(C)=O` (stereo unspecified): the outcome in the test with Cirsium arvense [2] was Active.
